Results taken from article PMC3099401 (Journal of agricultural and food chemistry, 2011).

Tests used:
NGP neuroblastoma cells = test: Calcium imaging with fura-2, NGP; assay type: cell-based; details: 100 μM
neuroblastoma cells [1] = test: In vitro cell viability; assay type: cell-based; details: 4 days, normalized to DMSO controls; for effect on viability: 100 and 200 μM
[2] = test system: SK-N-AS neuroblastoma cells; test: In vivo efficacy, SK-N-AS xenograft mouse model; set-up: species or system athymic nu/nu mice
[3] = test system: SK-N-AS neuroblastoma cells; test: Calcium imaging with fura-2, SK-N-AS; assay type: cell-based; details: 100 μM
neuroblastoma cells [4] = test: Cellular uptake by live-cell multiphoton microscopy; assay type: cell-based; details: 37°C
Procedure, shortened: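 Live neuroblastoma cells in HBSS kept at 37°C on a stage incubator. Two-photon imaging used 765 nm Ti:Sapphire excitation, a 20× objective and a GaAsP photon-counting detector, with 1024×1024 images at identical laser power. Imaging ran from 90 s (the earliest possible) and at 5 min after adding 100 μM test compound, then again 5 min after an HBSS wash and after re-addition.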

## Oc1ccc(/C=C/c2cc(O)cc(O)c2)cc1 [Res, resveratrol]
NGP neuroblastoma cells
  change in [Ca^2+]i (fura-2 fluorescence): rise in [Ca^2+]i
Neuroblastoma cells [1]; 100 μM
  reduction of the number of viable cells: ~85%
[2]; direct injection into the tumor, 250mg/kg, block copolymer formulation
  tumor regression: regression of the tumor was then observed
[2]; peri-tumor, 5 injections of 200 μL R-P104 (approx. 5.0 mg Res each) over two weeks
  tumor inhibition compared to vehicle-treated controls: about 88%
[3]
  change in [Ca^2+]i (fura-2 fluorescence): rise in [Ca^2+]i
Neuroblastoma cells [4]; 100 μM, HBSS
  cellular uptake (cellular fluorescence, excited at 765 nm): enters and then permeates throughout the cell
Neuroblastoma cells [4]; earliest time point that can be taken
  time after addition until cells become brightly fluorescent: ≤ 90 s

## O=C(O)[C@H]1O[C@@H](Oc2ccc(/C=C/c3cc(O)cc(O)c3)cc2)[C@H](O)[C@@H](O)[C@@H]1O [4′-Glu-Res, 4′-O-glucuronidated Res]
Neuroblastoma cells [1]
  effect on viability: no effect on viability

## O=C(O)[C@H]1O[C@@H](Oc2cc(O)cc(/C=C/c3ccc(O)cc3)c2)[C@H](O)[C@@H](O)[C@@H]1O [3-Glu-Res, 3-O-glucuronidated Res]
Neuroblastoma cells [1]
  effect on viability: no effect on viability

## O=S(=O)(O)Oc1cc(O)cc(/C=C/c2ccc(O)cc2)c1 [monosulf-Res, Res 3-O-sulfate]
Neuroblastoma cells [1]
  effect on viability: no effect on viability
